Laboratory results reported in ChEMBL document CHEMBL2321688, “Acyclic nucleoside phosphonates containing a second phosphonate group are potent inhibitors of 6-oxopurine phosphoribosyltransferases and have antimalarial activity” (J Med Chem, 2013).
Values belong to the molecule of their own block, whether it stands above or below them.

Assays:
[1] = Inhibition of Plasmodium vivax N-terminal hexahistidine-tagged HGPRT
In short: (§1)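 N-terminal hexa-histidine tagged enzymes purified to homogeneity by IMAC. Ki from Hanes' plots with guanine fixed at 60 μM and PRib-PP varied (2-1000 μM) according to Km(app); one concentration of each inhibitor.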

[2] = Cytotoxicity against human C32 cells assessed as inhibition of cell proliferation after 4 days by Coulter counter analysis; format: cell-based
In short: (§2)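 Cell proliferation in human A549 lung carcinoma, C32 melanoma and C32-TG (thioguanine-resistant, HGPRT-deficient C32 mutant) cells. Seeded at 7,500 (A549) or 15,000 (C32, C32-TG) cells per well; serial compound dilutions added 24 hr later. Four days at 37 °C, then trypsinized and counted by Coulter Counter. CC50 = concentration giving 50% proliferation versus untreated cells, by extrapolation; mean ± SEM of two or three independent tests.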

[3] = Cytotoxicity against human A549 cells assessed as inhibition of cell proliferation after 4 days by Coulter counter analysis; format: cell-based; in short: as §2
[4] = Inhibition of Plasmodium falciparum HGXPRT
In short: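 PfHGXPRT purified by a published procedure. Ki from Hanes' plots with guanine fixed at 60 μM and PRib-PP varied (2-1000 μM) according to Km(app); one concentration of each inhibitor.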

[5] = target: T1, Hypoxanthine-guanine phosphoribosyltransferase (Homo sapiens, UniProt P00492); test: Inhibition of human N-terminal hexahistidine-tagged HGPRT; in short: as §1
T1 sequence (P00492 whole entry): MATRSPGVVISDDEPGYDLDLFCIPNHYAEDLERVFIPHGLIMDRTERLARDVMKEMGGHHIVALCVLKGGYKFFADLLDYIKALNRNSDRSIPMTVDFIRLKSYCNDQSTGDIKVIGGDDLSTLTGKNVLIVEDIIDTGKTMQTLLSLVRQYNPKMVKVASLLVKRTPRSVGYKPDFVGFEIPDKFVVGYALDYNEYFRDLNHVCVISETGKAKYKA

[6] = Cytotoxicity against thioguanine-resistant human C32TG cells harboring HGPRT deletion mutant assessed as inhibition of cell proliferation after 4 days by Coulter counter analysis; format: cell-based; in short: as §2
Plasmodium falciparum [7] = test: Antimalarial activity against wild type early trophozoite stage of Plasmodium falciparum D6 in human red blood cells assessed as [3H]hypoxanthine uptake after 96 hrs; format: functional, organism-based
In short: (§3)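 P. falciparum cultured in RPMI-1640-LPLF with 10% human plasma, sorbitol-synchronised; assay started with >90% rings at 0.5% parasitaemia, 2% haematocrit in hypoxanthine-free medium. Ten 2-fold serial dilutions for 96 h, [3H]-hypoxanthine (0.2 µCi/well) added at ~48 h. IC50 from non-linear regression of incorporation versus log concentration; three independent experiments, mean ± SD.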

Plasmodium falciparum [8] = test: Antimalarial activity against chloroquine and pyrimethamine-resistant early trophozoite stage of Plasmodium falciparum W2 in human red blood cells assessed as [3H]hypoxanthine uptake after 96 hrs; format: functional, organism-based; in short: as §3

SMILES: CCCCCCCCCCCCCCCCOCCCOP(=O)(O)CCOCCn1cnc2c(=O)[nH]c(N)nc21
CC50 at 96 h [2]: 61 µM | CC50 at 96 h [3]: 61 µM | CC50 at 96 h [6]: 36 µM | IC50 (Plasmodium falciparum [8]): 4.7 µM | IC50 (Plasmodium falciparum [7]): 7.6 µM

SMILES: CCOC(=O)[C@H](C)NP(=O)(CCOCCn1cnc2c(=O)[nH]c(N)nc21)N[C@@H](C)C(=O)OCC
CC50 at 96 h [2]: > 300 µM | CC50 at 96 h [3]: > 300 µM | CC50 at 96 h [6]: > 300 µM | IC50 (Plasmodium falciparum [8]): 48 µM | IC50 (Plasmodium falciparum [7]): 42 µM

SMILES: CCCCCCCCCCCCCCCCOCCCOP(=O)(CCOCCn1cnc2c(=O)[nH]c(N)nc21)OCCCOCCCCCCCCCCCCCCCC
CC50 at 96 h [2]: > 300 µM | CC50 at 96 h [3]: > 300 µM | CC50 at 96 h [6]: > 300 µM | IC50 (Plasmodium falciparum [8]): 68 µM | IC50 (Plasmodium falciparum [7]): 59 µM

SMILES: CCOC(=O)[C@H](Cc1ccccc1)NP(=O)(COCC(COCP(=O)(N[C@@H](Cc1ccccc1)C(=O)OCC)N[C@@H](Cc1ccccc1)C(=O)OCC)Cn1cnc2c(=O)[nH]c(N)nc21)N[C@@H](Cc1ccccc1)C(=O)OCC
CC50 at 96 h [2]: 130 µM | CC50 at 96 h [3]: > 300 µM | CC50 at 96 h [6]: 109 µM | IC50 (Plasmodium falciparum [8]): 7.1 µM | IC50 (Plasmodium falciparum [7]): 9.7 µM

SMILES: CCOC(=O)[C@H](Cc1ccccc1)NP(=O)(COCC(COCP(=O)(N[C@@H](Cc1ccccc1)C(=O)OCC)N[C@@H](Cc1ccccc1)C(=O)OCC)Cn1cnc2c(=O)[nH]cnc21)N[C@@H](Cc1ccccc1)C(=O)OCC
CC50 at 96 h [2]: 41 µM | CC50 at 96 h [3]: 101 µM | CC50 at 96 h [6]: 55 µM | IC50 (Plasmodium falciparum [8]): 4 µM | IC50 (Plasmodium falciparum [7]): 3.8 µM

Further lines, with some results ahead:

Ki [5]: 0.03 µM
SMILES: Nc1nc2c(ncn2CC(COCP(=O)(O)O)COCP(=O)(O)O)c(=O)[nH]1
Ki [1]: 0.6 µM | CC50 at 96 h [2]: > 300 µM | CC50 at 96 h [3]: > 300 µM | Ki [4]: 0.07 µM | CC50 at 96 h [6]: > 300 µM

Ki [5]: 1 µM
SMILES: O=c1[nH]cnc2c1ncn2CC(COCP(=O)(O)O)COCP(=O)(O)O
Ki [1]: 2 µM | Ki [4]: 5 µM

Ki [5]: 0.6 µM
SMILES: Nc1nc2c(ncn2CC(COCCP(=O)(O)O)OCCP(=O)(O)O)c(=O)[nH]1 (centres undefined)
Ki [1]: 0.7 µM | Ki [4]: 0.5 µM

IC50 (Plasmodium falciparum [7]): 242 µM
SMILES: Nc1nc2c(ncn2CCOCCP(=O)(O)O)c(=O)[nH]1
CC50 at 96 h [2]: > 300 µM | CC50 at 96 h [3]: > 300 µM | CC50 at 96 h [6]: > 300 µM

Ki [5]: 37 µM
SMILES: Nc1nc2c(ncn2C(COCP(=O)(O)O)COCP(=O)(O)O)c(=O)[nH]1
Ki [1]: 18 µM | Ki [4]: 2 µM
